Experimental data from PubChem BioAssay.
Active and inactive are the calls of the source.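 Rule for the calls, unless noted: active = GFP response above 150% of the DMSO level; inconclusive = fewer than 70 events counted for a yeast strain; inactive = the rest.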

How the values were obtained:
[1] = hit retest on RPL19A-GFP reporter strain – cell-based, S. cerevisiae, flow cytometry, cherry picks, mother/daughter gates, confirmation (AID 2270;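 active = GFP response below 50% of the DMSO control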); conditions: 3 h, at 10 µM, stronger effect = lower value, 100 = same GFP as DMSO wells
[2] = yeast TOR pathway reporter LAP4-GFP change – cell-based, cherry picks, flow cytometry, mother/daughter gates, confirmation (AID 2271;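 active = GFP response above 150% of the DMSO control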;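 note: ratio of sample to DMSO plate mean so 100% equals DMSO level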); conditions: S. cerevisiae LAP4-GFP strain, 3 h, at 10 µM, stronger effect = higher value, 100 means same as DMSO control
Outline: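 Material – Alexa Fluor 633-labelled Saccharomyces cerevisiae GFP-fusion strain, single-plex · Incubation – compound exposure 3 h at 30 °C, end-over-end rotation · Measured by – GFP by flow cytometry · Measure – median GFP fluorescence as percent of plate-mean DMSO wells · Control set – positive rapamycin (400 ng/mL), negative DMSO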

[3] = TOR pathway reporter MEP2-GFP, retest of hits – S. cerevisiae, flow cytometry GFP, cherry picks, confirmation (AID 2272;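 active = GFP response above 150% of the DMSO control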;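 note: ratio of well signal to plate DMSO mean so 100% equals DMSO level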); conditions: S. cerevisiae MEP2-GFP strain, 3 h, at 10 µM, stronger effect = higher value
[4] = yeast AGP1-GFP fluorescence change, single-dose – cell-based, flow cytometry, S. cerevisiae, cherry picks, confirmation (AID 2273);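 note: median GFP channel fluorescence over the whole cell population gate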; conditions: S. cerevisiae AGP1-GFP strain, 3 h, at 10 µM
[5] = TOR pathway CIT2 reporter hit retest – S. cerevisiae, GFP fusion, cherry picks, mother/daughter gates, confirmation (AID 2274); conditions: S. cerevisiae CIT2-GFP strain, flow cytometry, 3 h, at 10 µM, stronger effect = higher value
[6] = measured here: daughter cell gate
[7] = measured here: mother cell gate
[8] = measured here: daughter cell gate response
[9] = measured here: mother cell gate response

| SMILES | GFP response vs DMSO [1] | GFP response vs DMSO [1, 6] [%] | GFP response vs DMSO [1, 7] [%] | GFP response relative to DMSO [2] | GFP response relative to DMSO [2, 8] [%] | GFP response relative to DMSO [2, 9] [%] | GFP response vs DMSO [3] | GFP response, % of DMSO [4] | GFP response, % of DMSO [5] | GFP response, % of DMSO [5, 6] [%] | GFP response, % of DMSO [5, 7] [%] |
| --- | --- | --- | --- | --- | --- | --- | --- | --- | --- | --- | --- |
| COc1cc(NC(=O)C(C)C)ccc1NC(=O)c1cc2ccccc2o1 | 102% (inactive) | 99.8 | 103 | 92.6% (inactive) | 92.5 | 94.2 | 102% (inactive) | 97.8% (inactive) | 103% (inactive) | 101 | 104 |
| Oc1ccc(N=Nc2ccccc2)o1 | 111% (inactive) | 113 | 106 | 180% (active) | 153 | 173 | 124% (inactive) | 111% (inactive) | 118% (inactive) | 119 | 110 |
| O=C(Nc1cccc(Cl)c1N1CCCC1)c1ccc([N+](=O)[O-])o1 | 99.2% (inactive) | 96.4 | 95.8 | 99.2% (inactive) | 92.8 | 96.1 | 100% (inactive) | 97.6% (inactive) | 99.7% (inactive) | 99.1 | 91.4 |
| COc1cc(NC(=O)c2ccccc2F)ccc1NC(=O)c1cc2ccccc2o1 | 87.2% (inactive) | 90.2 | 88.8 | 97% (inactive) | 97.5 | 97.3 | 107% (inactive) | 101% (inactive) | 100% (inactive) | 97.4 | 98.1 |
| COc1ccc(C(=O)ON=C2CCN(c3ccc([N+](=O)[O-])cc3)CC2)cc1 | 97.6% (inactive) | 97.5 | 97.6 | 117% (inactive) | 107 | 118 | 97.5% (inactive) | 76.1% (inactive) | 108% (inactive) | 104 | 108 |
| COC(=O)c1ccc(/C=C/C(=O)c2ccc(OC)cc2)cc1 | 99.9% (inactive) | 97.8 | 101 | 114% (inactive) | 108 | 111 | 104% (inactive) | 94.9% (inactive) | 99.3% (inactive) | 100 | 99.1 |
| O=C(O)c1ccc(N/N=C/C(Br)=C/c2ccccc2)cc1 | 98.4% (inactive) | 97 | 96.7 | 131% (inactive) | 130 | 130 | 97.5% (inactive) | 94.7% (inactive) | 90.7% (inactive) | 92.7 | 85.1 |
| CCCC(=O)c1ccc(N2CCN(C(=O)c3ccc(Br)cc3)CC2)c(F)c1 | 101% (inactive) | 95.9 | 94 | 102% (inactive) | 99.2 | 99.3 | 102% (inactive) | 100% (inactive) | 105% (inactive) | 105 | 99.7 |
| CCOc1ccc(N/N=C(/C#N)C(N)=O)cc1 | 82.7% (inactive) | 65.8 | 81.8 | 237% (active) | 182 | 250 | 176% (active) | 113% (inactive) | 161% (active) | 128 | 159 |
| CC(=O)Nc1ccc(NC(=O)c2oc3cc(C)c(C)cc3c2C)cc1 | 99% (inactive) | 96.4 | 99.4 | 99.2% (inactive) | 99.2 | 98.3 | 102% (inactive) | 102% (inactive) | 101% (inactive) | 99.1 | 98.5 |
| CCOc1cc(C(=S)N2CCCCC2)ccc1OS(=O)(=O)c1ccc(Cl)cc1 | 96.5% (inactive) | 96.1 | 96.5 | 102% (inactive) | 101 | 105 | 103% (inactive) | 105% (inactive) | 100% (inactive) | 99.3 | 98.2 |
| O=C1Nc2ccccc2/C1=C\C(=O)c1ccccc1 | 99% (inactive) | 96.4 | 91.9 | 228% (active) | 180 | 236 | 128% (inactive) | 103% (inactive) | 109% (inactive) | 110 | 104 |
| COc1ccc(CN2CCN(c3ncccn3)CC2)c(C)c1C | 96.2% (inactive) | 98.1 | 95.2 | 100% (inactive) | 101 | 100 | 99.3% (inactive) | 100% (inactive) | 100% (inactive) | 101 | 102 |
| O=C(Nc1nc(-c2ccc(Cl)cc2)cs1)c1cccnc1 | 96.8% (inactive) | 87.8 | 98.3 | 105% (inactive) | 101 | 104 | 99% (inactive) | 99.4% (inactive) | 95.9% (inactive) | 93.8 | 95.6 |
| CCCc1nnc(N2C(=O)c3cccc4cccc(c34)C2=O)s1 | 103% (inactive) | 103 | 102 | 115% (inactive) | 104 | 113 | 103% (inactive) | 108% (inactive) | 113% (inactive) | 106 | 115 |
| Cc1ccc2[nH]cc(/C=C/c3cc[n+](C)cc3)c2c1 | 106% (inactive) | 106 | 105 | 153% (active) | 156 | 154 | 170% (inactive) | 116% (inactive) | 147% (inactive) | 156 | 140 |

| SMILES | GFP response vs DMSO [1] | GFP response vs DMSO [1, 6] [%] | GFP response vs DMSO [1, 7] [%] | GFP response relative to DMSO [2] | GFP response relative to DMSO [2, 8] [%] | GFP response relative to DMSO [2, 9] [%] | GFP response vs DMSO [3] | GFP response, % of DMSO [4] | GFP response, % of DMSO [5] | GFP response, % of DMSO [5, 6] [%] | GFP response, % of DMSO [5, 7] [%] |
| --- | --- | --- | --- | --- | --- | --- | --- | --- | --- | --- | --- |
| Nc1cccnc1S(=O)(=O)c1cccc(C(F)(F)F)c1 | 97.6% (inactive) | 97.1 | 97.2 | 96.7% (inactive) | 97.6 | 94 | 102% (inactive) | 98.9% (inactive) | 96.9% (inactive) | 99.1 | 93.8 |
| CCN1CCN(C(=O)C2CCN(c3nnc(C)c4c(C)n(-c5ccc(C)cc5)nc34)CC2)CC1 | 97.2% (inactive) | 96.5 | 97.8 | 102% (inactive) | 101 | 101 | 104% (inactive) | 106% (inactive) | 99.3% (inactive) | 102 | 98 |
| Cc1cccc(C)c1NC(=O)c1nc(S(=O)(=O)Cc2ccccc2)ncc1Cl | 97.1% (inactive) | 96.4 | 95.8 | 102% (inactive) | 101 | 101 | 101% (inactive) | 102% (inactive) | 94.4% (inactive) | 92.3 | 93.8 |
| O=[N+]([O-])/C=C/c1c(OCc2ccccc2)ccc2ccccc12 | 102% (inactive) | 104 | 101 | 112% (inactive) | 106 | 118 | 98.8% (inactive) | 102% (inactive) | 99.7% (inactive) | 103 | 94.7 |
| O=C(Nc1cc(Sc2ccccn2)cc([N+](=O)[O-])c1)c1ccc([N+](=O)[O-])cc1 | 97.8% (inactive) | 98.4 | 96.9 | 98.9% (inactive) | 101 | 98.4 | 110% (inactive) | 104% (inactive) | 107% (inactive) | 106 | 106 |
| COc1ccccc1-c1noc(CCC(=O)Nc2cccc(C(F)(F)F)c2)n1 | 98.2% (inactive) | 97.9 | 98.5 | 102% (inactive) | 104 | 100 | 107% (inactive) | 102% (inactive) | 100% (inactive) | 101 | 94.4 |
| COc1cccc(OCC(=O)N2CCCc3ccccc32)c1 | 97.8% (inactive) | 97 | 97.1 | 101% (inactive) | 105 | 102 | 99.3% (inactive) | 100% (inactive) | 95.8% (inactive) | 97.6 | 94.9 |
| O=C1C=CC(=O)N1N(c1ccccc1)c1ccccc1 | 96.2% (inactive) | 90.7 | 87.1 | 209% (active) | 148 | 208 | 127% (inactive) | 114% (inactive) | 95.9% (inactive) | 88.9 | 79.8 |
| O=c1oc(/C=C/c2ccc([N+](=O)[O-])s2)nc2ccccc12 | 112% (inactive) | 113 | 108 | 184% (active) | 180 | 189 | 267% (active) | 107% (inactive) | 183% (active) | 180 | 181 |
| N#Cc1cc([N+](=O)[O-])c(-n2nnc3ccccc32)c([N+](=O)[O-])c1 | 92.8% (inactive) | 94.7 | 88.8 | 172% (active) | 149 | 184 | 90.5% (inactive) | 98.2% (inactive) | 100% (inactive) | 99.2 | 93.2 |
| O=C(N/N=C/c1ccccc1Cl)c1cccc(F)c1 | 101% (inactive) | 98.1 | 99.8 | 103% (inactive) | 101 | 104 | 101% (inactive) | 98.8% (inactive) | 100% (inactive) | 101 | 98.1 |
| Cn1ncc2c(O/N=C(\N)c3ccc(C(C)(C)C)cc3)ncnc21 | 92.7% (inactive) | 92 | 87.9 | 143% (inactive) | 96.6 | 162 | 121% (inactive) | 106% (inactive) | 182% (active) | 114 | 155 |
| Cc1ccc(C(C(=O)NC2CCCCC2)N(CCCN2CCOCC2)C(=O)c2snc(C(N)=O)c2N)cc1 (stereo unspecified) | 101% (inactive) | 102 | 102 | 105% (inactive) | 102 | 104 | 99.5% (inactive) | 104% (inactive) | 102% (inactive) | 98.3 | 103 |
| Cc1nn2c(NCCCN3CCOCC3)c3c(nc2c1-c1ccccc1)CCC3 | 101% (inactive) | 102 | 101 | 98.2% (inactive) | 97.5 | 98.4 | 99% (inactive) | 103% (inactive) | 100% (inactive) | 101 | 101 |
| Cc1c(NC2=C(Cl)C(=O)N(c3ccccc3)C2=O)c(=O)n(-c2ccccc2)n1C | 93.5% (inactive) | 97.3 | 95.2 | 97.7% (inactive) | 104 | 99.5 | 99.5% (inactive) | 103% (inactive) | 104% (inactive) | 108 | 96.8 |
